# SUMO HTRF inh – SUMOylation inhibition; P63279; HTRF SUMOylation assay, SAE1/SAE2 + UBC9, in vitro; inhibition, % at 35 µM; actives 0.36% (n = 290,000); AID 2006; in the data active = inhibition above about 50%, passing the limit was not always enough
# 14-3-3 Bad PPI – disrupts binding of bovine 14-3-3 zeta to phospho-Bad peptide; inhibition, % at 21.7 µM; AID 781; TR-FRET 14-3-3zeta/Dy647-pBad peptide displacement, 1 h; actives 0.71% (n = 220,000); P63103;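 active = inhibition above about 70%, limit read from the data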;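 note: 0% = full 14-3-3 plus peptide FRET controls and 100% = background without 14-3-3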
# p97 inhibitor – blocks human p97 ATPase activity; recombinant p97 ATPase, Kinase-Glo ATP luminescence, 3 h; actives 0.42% (n = 220,000); AID 1481; inhibition, % at 8 µM; P55072; in the data active = inhibition above about 15%;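 note: 0% = DMSO vehicle and 100% = wells lacking enzyme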
# eIF4E-4G inh – inhibitors of eIF4E and eIF4G interaction in translation initiation; P63073+Q04637; TR-FRET eIF4E-eIF4GI(517-606) binding, 2 h; inhibition, % at 21.7 µM; actives 0.37% (n = 220,000); AID 782;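 note: 0% = full FRET control wells and 100% = background wells lacking eIF4GI fragment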
# TbMetRS inhib – Trypanosoma brucei MetRS inhibition. purified T. brucei MetRS, ATP depletion, Kinase-Glo luminescence. AID 624268. inhibition, % at 11.9 µM. actives 0.4% (n = 360,000);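 active = inhibition above a per-plate cutoff of the control wells' mean inhibition plus 3 SD, cut at about 5.5% in these data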;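 note: 0% = DMSO wells median and 100% = median of wells with control inhibitor compound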
#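 Material: parasite MetRS enzyme / Replication: singlicate, one well per compound / Signal: luminescence of leftover ATP / Schedule: 2 h aminoacylation at 25 °C after 15 min preincubation / Medium: HEPES-MgCl2-KCl buffer plus DTT, spermine, BSA, pyrophosphatase / Doses: 11.9 µM single point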
# p47phox inh – p47phox (human) inhibition. P14598. p47phox/p22phox peptide binding, fluorescence polarization, 2 h. inhibition, % at 24.7 µM. actives 0.53% (n = 220,000). AID 1274;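 note: 0% = p47phox with labelled peptide and 100% = labelled peptide alone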
# p97 inh conf – human p97 ATPase inhibition, confirmation; recombinant p97 ATPase, Kinase-Glo ATP luminescence; actives 44% (n = 760); shares compounds with p97 inhibitor; inhibition, % at 8 µM;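 active = percent inhibition of p97 ATPase above a set limit, the primary screen's mean plus 3 SD, cut at about 15% in these data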;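 note: 0% = DMSO wells and 100% = wells lacking p97 protein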
# Starred values were filed as active, the others as inactive; nt = no result shown; [ ] = remark or other dose. Rows were chosen to be rich in hits. Some 1.6% of all compounds tested hit in one or more screens of this group.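 Rule for the calls, unless noted: active = inhibition above about 30% (limit read from the data); inactive = the rest.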
SMILES,SUMO HTRF inh,14-3-3 Bad PPI,p97 inhibitor,eIF4E-4G inh,TbMetRS inhib,p47phox inh,others
CCCC1(CC(C)CC)C(=O)NC(=O)NC1=O (stereo not drawn),nt,nt,nt,nt,0,nt,
c1cncc(C2CCCCN2Cc2ccc3c(c2)OCO3)c1 (stereo not drawn),14,71*,3,-6,0,-17,
O=C(Nc1cccnc1)c1c(O)c2c(n(Cc3ccccc3)c1=O)CCCC2,4,8,1,61*,0,-6,
COCCNC(=O)c1c(N)n(CCC(C)C)c2nc3ccccc3nc12,100,-4,0,2,0,-11,
CN(C)Cc1c[nH]c2ccc([N+](=O)[O-])cc12,nt,nt,nt,nt,0,nt,
COc1ccc(CC2C(=O)NC(=O)N(c3ccccc3)C2=O)c(OC)c1 (stereo not drawn),9,3,0,69*[fluorescence artefact?],-1,6,
C[C@]12CC[C@@H]3c4ccc(O)c(O)c4CC[C@H]3[C@@H]1CC[C@@H]2O,1,47,23*,42*,-1,6,p97 inh conf=5
Cc1ccccc1OP(=O)(Oc1ccccc1C)N1CCOCC1,nt,nt,nt,nt,0,nt,
c1ccc(-c2nc(N3CCOCC3)s[n+]2-c2ccccc2)cc1,14,24,-2,27,0,41*,
O=C1NC(=S)NC(=O)C1Cc1ccccc1O,nt,nt,nt,nt,0,nt,
CN1C(=O)C(Cc2nc3ccccc3c(=O)n2-c2ccccc2)c2ccccc21 (stereo not drawn),-11,5,4,2,0,-5,
COCCCn1c(N)c(C(=O)OCCOC)c2nc3ccccc3nc21,80,2,24*,4,0,0,p97 inh conf=4
Cc1cc(/C=C2\C(=O)NC(=O)N(Cc3ccccc3)C2=O)c(C)n1-c1ccc(Cl)c(C(=O)O)c1,59*,8,-8,20,0,-11,
N#CC(C#N)=NNc1ccc(S(N)(=O)=O)cc1,24,7,23*,-2,1,-19,p97 inh conf=25*
CN1CCC(n2nccc2N)CC1,-2,0,15*,-1,0,-9,p97 inh conf=2
Cc1nn(CCC#N)c2c1P(=S)(N1CCCC1)OC(c1ccc(F)cc1)=N2 (stereo not drawn),1,2,-3,32*,0,-6,
COC(=O)N1Cc2ccccc2-n2nncc2C1,nt,nt,nt,nt,0,nt,
COCCCNC(=O)c1c(NC(=O)c2ccco2)n(Cc2ccccc2)c2nc3ccccc3nc12,98*,8,24*,-7,0,-28,p97 inh conf=4
CCCCNC(=O)c1c(N)n(CCCOC)c2nc3ccccc3nc12,99*,3,22*,11,2,-26,p97 inh conf=-2
CC[C@@H](C(N)=O)N1CCCC1=O,3,4,5,98*,nt,-16,
c1ccc2c(c1)Sc1ccccc1N2CC1CN2CCC1CC2 (stereo not drawn),8,-2,18*,10,0,2,p97 inh conf=15*
CCn1nc(-c2ccccc2)nc2c(=O)n(C)c(=O)nc1-2,104*,15,37*,2,27*,10,p97 inh conf=34*
Cc1ccc(S(=O)(=O)N(C)C/N=C(\N)N[N+](=O)[O-])cc1,8,28,15*,-2,0,-7,p97 inh conf=7
CCOC(=O)[C@]12Cc3cc(Cl)ccc3[C@H]1N(C1CCCCC1)C(=O)c1cc(OC)ccc12,nt,nt,nt,nt,0,nt,
CCOC(=O)c1c(N)n(CCCOC(=O)c2ccco2)c2nc3ccccc3nc12,36,nt,3,nt,-1,nt,
O=C1NCN(c2ccccc2)C12CCN(C(c1cccc3ccccc13)c1nnnn1C1CCCC1)CC2 (stereo not drawn),nt,nt,nt,nt,-1,nt,
CN(Cc1cccc(-c2ccncc2)c1)C(=O)Oc1ccccc1Cc1ccccc1,nt,nt,nt,nt,0,nt,
O=C(O)CC1OCC=C2CN3CCC45c6ccccc6NC4C1C2CC35 (stereo not drawn),-7,-5,3,-3,-1,-13,
